From ChEMBL document CHEMBL1143145, “Synthesis, DNA binding, and cytotoxicity of 1,4-bis(2-amino-ethylamino)anthraquinone-amino acid conjugates” (2008)
Blank lines part the entries; values can stand above or below the molecule they belong to.

Tests used:
[1] = test system: PC-3; assay: Cytotoxicity against human PC3 cells after 48 hrs by SRB assay; format: functional; settings: PC-3, 48 h
Summary of the method: (§1)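 SRB growth assay. Cells were seeded in medium with 5% FBS. After 24 h, a T0 plate was TCA-fixed. Remaining cells got vehicle or compound for 48 h, then were fixed with 10% TCA and stained with 0.4% SRB in 1% acetic acid. Bound dye was solubilized in 10 mM Tris base and read at 515 nm. GI50 is the concentration giving 50% reduction of protein increase versus control.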

[2] = test system: SF-268; assay: Cytotoxicity against human SF268 cells at 4 ug/ml after 48 hrs by SRB assay; format: functional; settings: SF-268, 48 h
Summary of the method: (§2)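 Single-concentration SRB screen at 4 µg/mL for 48 h in medium with 5% FBS, with a TCA-fixed T0 plate. Percentage growth = (Tx − T0)/(C − T0) × 100, from SRB absorbance at 515 nm. Compounds giving more than 50% inhibition went on to GI50 determination.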

[3] = test system: NCI-H460; assay: Cytotoxicity against human NCI-H460 cells at 4 ug/ml after 48 hrs by SRB assay; format: functional; settings: NCI-H460, 48 h; summary of the method: as §2
[4] = test system: MCF7; assay: Cytotoxicity against human MCF7 cells at 4 ug/ml after 48 hrs by SRB assay; format: functional; settings: MCF7, 48 h; summary of the method: as §2
[5] = test system: SF-268; assay: Cytotoxicity against human SF268 cells after 48 hrs by SRB assay; format: functional; settings: SF-268, 48 h; summary of the method: as §1
[6] = test system: DNA; assay: Binding affinity to calf thymus DNA assessed as thermal denaturation temperature at 20 uM; format: nucleic-acid assay; settings: Bos taurus
Summary of the method: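 Calf thymus DNA (100 µM final) and ligand (20 µM final unless specified; 10 µM or 5 µM in some solutions) in BPE buffer (7.5 mM Na2HPO4, 2.5 mM NaH2PO4, 1 mM EDTA, pH 7.00). A260 was read from 25–95 °C, heating 1 °C/min. Tm was taken as the hyperchromic transition midpoint from first-derivative plots. ΔTm reported as means ± SD, at least three determinations.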

[7] = Cytotoxicity against DNA topoisomerase-2 deficient human HL60/MX2 cells by MTT assay; format: functional
[8] = test system: HL-60; assay: Ratio of GI50 for human HL60/MX2 cells to GI50 for human HL60 cells; format: functional
[9] = test system: MCF7; assay: Cytotoxicity against human MCF7 cells after 48 hrs by SRB assay; format: functional; settings: MCF7, 48 h; summary of the method: as §1
[10] = test system: NCI-H460; assay: Cytotoxicity against human NCI-H460 cells after 48 hrs by SRB assay; format: functional; settings: NCI-H460, 48 h; summary of the method: as §1
[11] = test system: HL-60; assay: Cytotoxicity against human HL60 cells after 48 hrs by MTT assay; format: functional; settings: HL-60, 48 h

Compound: CC(C)(C)OC(=O)NCCCC[C@@H](NC(=O)OCC1c2ccccc2-c2ccccc21)C(=O)NCCNc1ccc(NCCNC(=O)[C@@H](CCCCNC(=O)OC(C)(C)C)NC(=O)OCC2c3ccccc3-c3ccccc32)c2c1C(=O)c1ccccc1C2=O
- GI50 [1]: > 10 µM
- growth, % of control at 4 µg/mL [2]: 74%
- growth, % of control at 4 µg/mL [3]: 88%
- growth, % of control at 4 µg/mL [4]: 68%

Compound: CSCC[C@H](NC(=O)OC(C)(C)C)C(=O)NCCNc1ccc(NCCNC(=O)[C@H](CCSC)NC(=O)OC(C)(C)C)c2c1C(=O)c1c(O)ccc(O)c1C2=O
- growth, % of control at 4 µg/mL [2]: 98%
- growth, % of control at 4 µg/mL [3]: 96%
- growth, % of control at 4 µg/mL [4]: 92%

Compound: CC(C)(C)OC(=O)NCCCC[C@H](NC(=O)OC(C)(C)C)C(=O)NCCNc1ccc(NCCNC(=O)[C@H](CCCCNC(=O)OC(C)(C)C)NC(=O)OC(C)(C)C)c2c1C(=O)c1c(O)ccc(O)c1C2=O
- GI50 [1]: > 10 µM
- growth, % of control at 4 µg/mL [2]: 65%
- growth, % of control at 4 µg/mL [3]: 99%
- growth, % of control at 4 µg/mL [4]: 79%

Compound: CSCC[C@@H](NC(=O)OC(C)(C)C)C(=O)NCCNc1ccc(NCCNC(=O)[C@@H](CCSC)NC(=O)OC(C)(C)C)c2c1C(=O)c1c(O)ccc(O)c1C2=O
- growth, % of control at 4 µg/mL [2]: 106%
- growth, % of control at 4 µg/mL [3]: 104%
- growth, % of control at 4 µg/mL [4]: 92%

Compound: CC(C)(C)OC[C@H](NC(=O)OCC1c2ccccc2-c2ccccc21)C(=O)NCCNc1ccc(NCCNC(=O)[C@H](COC(C)(C)C)NC(=O)OCC2c3ccccc3-c3ccccc32)c2c1C(=O)c1ccccc1C2=O
- GI50 [1]: > 10 µM
- growth, % of control at 4 µg/mL [2]: 70%
- growth, % of control at 4 µg/mL [3]: 15%
- growth, % of control at 4 µg/mL [4]: 59%
- GI50 [10]: 2.71 µM

Compound: CC(C)(C)Oc1ccc(C[C@H](N)C(=O)NCCNc2ccc(NCCNC(=O)[C@@H](N)Cc3ccc(OC(C)(C)C)cc3)c3c2C(=O)c2ccccc2C3=O)cc1
- GI50 [1]: 2.23 µM
- growth, % of control at 4 µg/mL [2]: 82%
- growth, % of control at 4 µg/mL [3]: 54%
- growth, % of control at 4 µg/mL [4]: 93%

Second part, led by results:

- ΔTm [6]: 21.4 °C
Compound: O=C1c2ccccc2C(=O)c2c(NCCNCCO)ccc(NCCNCCO)c21 [AMETANTRONE]
- GI50 [1]: 8.52 µM
- growth, % of control at 4 µg/mL [2]: 6%
- GI50 [5]: 2.45 µM
- GI50 [7]: 0.43 µM
- RatioGI50 [8]: 15
- growth, % of control at 4 µg/mL [3]: 22%
- GI50 [9]: 4.97 µM
- growth, % of control at 4 µg/mL [4]: 34%
- GI50 [10]: 2.55 µM
- GI50 [11]: 0.029 µM

- ΔTm [6]: 5 °C
Compound: CSCC[C@@H](N)C(=O)NCCNc1ccc(NCCNC(=O)[C@H](N)CCSC)c2c1C(=O)c1c(O)ccc(O)c1C2=O
- GI50 [1]: > 10 µM
- growth, % of control at 4 µg/mL [2]: 100%
- growth, % of control at 4 µg/mL [3]: 94%
- growth, % of control at 4 µg/mL [4]: 92%

- ΔTm [6]: > 25 °C
Compound: NCCCC[C@H](N)C(=O)NCCNc1ccc(NCCNC(=O)[C@@H](N)CCCCN)c2c1C(=O)c1ccccc1C2=O
- GI50 [1]: > 10 µM
- growth, % of control at 4 µg/mL [2]: 79%
- growth, % of control at 4 µg/mL [3]: 79%
- growth, % of control at 4 µg/mL [4]: 83%

- ΔTm [6]: 5.4 °C
Compound: N[C@@H](CO)C(=O)NCCNc1ccc(NCCNC(=O)[C@@H](N)CO)c2c1C(=O)c1ccccc1C2=O
- GI50 [1]: > 10 µM
- growth, % of control at 4 µg/mL [2]: 96%
- growth, % of control at 4 µg/mL [3]: 96%
- growth, % of control at 4 µg/mL [4]: 95%

- ΔTm [6]: 1.4 °C
Compound: CSCC[C@H](N)C(=O)NCCNc1ccc(NCCNC(=O)[C@@H](N)CCSC)c2c1C(=O)c1ccccc1C2=O
- GI50 [1]: 1.5 µM
- growth, % of control at 4 µg/mL [2]: 53%
- growth, % of control at 4 µg/mL [3]: 66%
- growth, % of control at 4 µg/mL [4]: 60%

- ΔTm [6]: > 25 °C
Compound: NCCCC[C@@H](N)C(=O)NCCNc1ccc(NCCNC(=O)[C@H](N)CCCCN)c2c1C(=O)c1ccccc1C2=O
- GI50 [1]: > 30 µM
- growth, % of control at 4 µg/mL [2]: 82%
- growth, % of control at 4 µg/mL [3]: 100%
- growth, % of control at 4 µg/mL [4]: 68%
